Published values of several laboratories.
Lines come from different studies, so protocols differ.
Cell line: HepG2
Effect on: cell growth or viability

The viability of `CCOC(=O)c1ccc(-n2c(N)c(C#N)c(CC#N)c(C#N)c2=O)cc1` is reported as 90.2% (MTT; 3.125 µM, 24 h).
With `CC(=O)Nc1cccc(-n2c(=O)n(C3CC3)c(=O)c3c(Nc4ccc(I)cc4F)n(C)c(=O)c(C)c32)c1` the viability was 40.7% (resazurin; 0.1 µM, 72 h).
For `COc1ccc(NC(=O)c2c(Nc3ccccc3)sc(C#N)c2NC(=O)CNc2ccc(Br)cc2)cc1`, the viability was 46.2% (SRB; 10 µM, 48 h).
With `Cc1ccc2nc(-c3ccco3)[nH]c2c1` the IC50 was greater than 100 µM (MTT; 48 h).
The viability of `CCOC(=O)c1ccc(-n2c(C)cc(/C=C/c3ccc(OC)cc3)c(C#N)c2=O)cc1` is reported as 58.1% (MTT; 50 µM, 24 h).
With `COc1ccc(NC(=O)c2c(Nc3ccccc3)sc(C(=O)NN=Cc3ccc(Cl)cc3)c2NC(C)=O)cc1` the viability was 71.2% (SRB; 10 µM, 48 h).
For `Clc1ccc(-c2nc3ccccc3[nH]2)cc1`, the IC50 was 51.5 µM (MTT; 48 h).
With `COc1ccc(NCC(=O)Nc2c(C#N)sc(Nc3ccccc3)c2C(=O)Nc2ccc(OC)cc2)cc1` the viability was 84.4% (SRB; 0.1 µM, 48 h).
`c1ccc2c(-c3nc4ccccc4[nH]3)c3ccccc3cc2c1` gave an IC50 of 9.79 µM (MTT; 48 h).
